Experimental data from ChEMBL document CHEMBL4270630.

Legend:
Human coronavirus 229E [1] = experiment: Antiviral activity against Human coronavirus 229E infected in HEL299 cells assessed as reduction in virus induced cytopathic effect after 5 days by microscopic method; assay type: functional, organism-based; settings: HEL 299, 120 h
In short: (§1)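 Confluent HEL 299 cells in medium with 2% FCS were exposed to HCoV-229E (100 CCID50/well) together with compounds and held for 5 days at 35 °C. EC50 (CPE reduction) and MCC (minimal morphology change) were determined by microscopy. SI is MCC/EC50.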

Influenza A virus [2] = experiment: Antiviral activity against Influenza A virus A/PR/8/34(H1N1) infected in MDCK cells assessed as reduction in virus-induced cytopathic effect after 3 days by microscopic method; assay type: functional, organism-based, A/Puerto Rico/8/1934(H1N1); settings: Influenza A virus, A/Puerto Rico/8/1934(H1N1), MDCK, 72 h
In short: (§2)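 Semi-confluent MDCK cells were infected at an MOI of 0.0004 PFU/cell in Ultra-MDCK infection medium with 2 μg/mL TPCK-trypsin, together with compounds. After 3 days at 35 °C, CPE was scored by microscopy and confirmed by MTS formazan viability. EC50 is the concentration giving 50% inhibition of virus-induced CPE. Values are means of two to five independent tests.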

[3] = Cytotoxicity against human A549 cells assessed as changes in cell morphology after 3 days by microscopic method; assay type: cell-based
In short: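 Mock-infected A549 cells were incubated with compounds for 3 days. MCC is the concentration causing minimal change in cell morphology by microscopy.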

Influenza A virus [4] = experiment: Antiviral activity against Influenza A virus A/Virginia/ATCC3/2009(H1N1pdm) infected in MDCK cells after 3 days by MTS assay; assay type: functional, organism-based, Influenza A virus (A/Virginia/03/2009(H1N1)); settings: 72 h; in short: as §2
Influenza B virus [5] = experiment: Antiviral activity against Influenza B virus B/Ned/537/05 infected in MDCK cells assessed as reduction in virus-induced cytopathic effect after 3 days by microscopic method; assay type: functional, organism-based; settings: B/Ned/537/05, MDCK, 72 h
In short: (§3)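 Semi-confluent MDCK cells were infected at an MOI of 0.0004 PFU/cell in Ultra-MDCK infection medium with 2 μg/mL TPCK-trypsin, together with compounds. After 3 days at 35 °C, CPE was scored by microscopy and confirmed by MTS formazan viability. Values are means of two to five independent tests.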

[6] = Cytotoxicity against HEL299 cells assessed as changes in cell morphology after 5 days by microscopic method; assay type: cell-based, HEL 299; settings: human; in short: as §1
Influenza A virus [7] = experiment: Antiviral activity against Influenza A virus A/Virginia/ATCC3/2009(H1N1pdm) infected in MDCK cells assessed as reduction in virus-induced cytopathic effect after 3 days by microscopic method; assay type: functional, organism-based, Influenza A virus (A/Virginia/03/2009(H1N1)); settings: 72 h; in short: as §2
H3N2 subtype [8] = experiment: Antiviral activity against Influenza A virus A/HK/7/87(H3N2) infected in MDCK cells assessed as reduction in virus-induced cytopathic effect after 3 days by microscopic method; assay type: functional, organism-based; settings: A/Hong Kong/7/1987(H3N2), 72 h; in short: as §2
H3N2 subtype [9] = experiment: Antiviral activity against Influenza A virus A/HK/7/87(H3N2) infected in MDCK cells after 3 days by MTS assay; assay type: functional, organism-based; settings: A/Hong Kong/7/1987(H3N2), 72 h; in short: as §2
Human coronavirus 229E [10] = experiment: Antiviral activity against Human coronavirus 229E infected in human A549 cells assessed as reduction in virus RNA level after 3 days by qRT-PCR method; assay type: functional; settings: A549, 72 h
In short: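 Confluent A549 cells were infected with HCoV-229E in 2% FCS medium with compounds present. The inoculum was removed at 1 h and compounds were kept on at 35 °C. Supernatants were harvested at day 3, lysed at 75 °C for 10 min, and viral genome copies counted by one-step qRT-PCR.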

Influenza B virus [11] = experiment: Antiviral activity against Influenza B virus B/Ned/537/05 infected in MDCK cells after 3 days by MTS assay; assay type: functional, organism-based; settings: B/Ned/537/05, MDCK, 72 h; in short: as §3
Influenza A virus [12] = experiment: Antiviral activity against Influenza A virus A/PR/8/34(H1N1) infected in MDCK cells after 3 days by MTS assay; assay type: functional, organism-based, A/Puerto Rico/8/1934(H1N1); settings: Influenza A virus, A/Puerto Rico/8/1934(H1N1), MDCK, 72 h; in short: as §2
MDCK = experiment: Cytotoxicity against MDCK cells assessed as reduction in cell viability after 3 days by MTS assay; assay type: cell-based, Canis lupus familiaris; settings: dog, mdck, 72 h
[13] = Cytotoxicity against MDCK cells assessed as alteration in cell morphology after 3 days by microscopic method; assay type: cell-based, Canis lupus familiaris; settings: dog
In short: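 Mock-infected MDCK cells were treated with compounds in parallel with the antiviral assay, 3 days at 35 °C. MCC is the concentration causing minimal change in cell morphology by microscopy. CC50 is the 50% cytotoxic concentration by MTS formazan viability assay.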

Structure (SMILES): CCCCCCCCS(=O)(=O)N[C@H]1C(=O)N[C@@H]2Cc3ccc(c(Cl)c3)Oc3cc4cc(c3O)Oc3ccc(cc3Cl)[C@@H](O[C@@H]3O[C@H](CO)[C@@H](O)[C@H](O)[C@H]3NC(C)=O)[C@H]3NC(=O)[C@H](NC(O)[C@@H]4NC(=O)[C@@H](NC2=O)c2cc(O)cc(c2)Oc2cc1ccc2O)c1ccc(O)c(c1)-c1c(O)cc(O)cc1[C@H](C(=O)O)NC3=O (some centres not stated)
- EC50 (Human coronavirus 229E [1]): 5.4 µM
- EC50 (Influenza A virus [2]): 1.9 µM
- MCC at 72 h [3]: > 50 µM
- EC50 (Influenza A virus [4]): > 100 µM
- EC50 (Influenza B virus [5]): 4 µM
- MCC at 120 h [6]: ≥ 20 µM
- EC50 (Influenza A virus [7]): > 100 µM
- EC50 (H3N2 subtype [8]): 2 µM
- EC50 (H3N2 subtype [9]): 2.4 µM
- EC90 (Human coronavirus 229E [10]): 5.7 µM
- EC99 (Human coronavirus 229E [10]): 9.4 µM
- EC50 (Influenza B virus [11]): > 100 µM
- EC50 (Influenza A virus [12]): 2.5 µM
- CC50 (MDCK): 14 µM
- MCC at 72 h [13]: 20 µM

Structure (SMILES): O=C(N/C(=C\c1ccccc1)C(=O)N1CCC(O)(c2ccc(Br)cc2)CC1)c1ccccc1
- MCC at 72 h [3]: ≥ 50 µM
- EC90 (Human coronavirus 229E [10]): 11 µM
- EC99 (Human coronavirus 229E [10]): 15 µM

Structure (SMILES): CC(=O)N[C@H]1[C@H](O[C@@H]2c3ccc(c(Cl)c3)Oc3cc4cc(c3O)Oc3ccc(cc3Cl)C[C@H]3NC(=O)[C@H](NS(=O)(=O)c5ccc(-c6ccccc6)cc5)c5ccc(O)c(c5)Oc5cc(O)cc(c5)[C@H](NC3=O)C(=O)N[C@H]4C(O)N[C@H]3C(=O)N[C@H]2C(=O)N[C@@H](C(=O)O)c2cc(O)cc(O)c2-c2cc3ccc2O)O[C@H](CO)[C@@H](O)[C@@H]1O (some centres not stated)
- EC50 (Human coronavirus 229E [1]): > 100 µM
- EC50 (Influenza A virus [2]): 1.8 µM
- EC50 (Influenza A virus [4]): 2 µM
- EC50 (Influenza B virus [5]): 1.8 µM
- MCC at 120 h [6]: 4 µM
- EC50 (Influenza A virus [7]): 2 µM
- EC50 (H3N2 subtype [8]): 1.5 µM
- EC50 (H3N2 subtype [9]): 1.6 µM
- EC50 (Influenza B virus [11]): 2.4 µM
- EC50 (Influenza A virus [12]): 1.7 µM
- CC50 (MDCK): 15 µM
- MCC at 72 h [13]: 11 µM

Structure (SMILES): CCCCSC1=C(SCCCC)C(=O)N([C@H]2C(=O)N[C@@H]3Cc4ccc(c(Cl)c4)Oc4cc5cc(c4O)Oc4ccc(cc4Cl)[C@@H](O[C@@H]4O[C@H](CO)[C@@H](O)[C@H](O)[C@H]4NC(C)=O)[C@H]4NC(=O)[C@H](NC(O)[C@@H]5NC(=O)[C@@H](NC3=O)c3cc(O)cc(c3)Oc3cc2ccc3O)c2ccc(O)c(c2)-c2c(O)cc(O)cc2[C@H](C(=O)O)NC4=O)C1=O (some centres not stated)
- EC50 (Human coronavirus 229E [1]): 5.4 µM
- EC50 (Influenza A virus [2]): > 100 µM
- MCC at 72 h [3]: 50 µM
- EC50 (Influenza A virus [4]): 2.6 µM
- EC50 (Influenza B virus [5]): > 100 µM
- MCC at 120 h [6]: ≥ 20 µM
- EC50 (Influenza A virus [7]): 2.9 µM
- EC50 (H3N2 subtype [8]): > 100 µM
- EC50 (H3N2 subtype [9]): > 100 µM
- EC90 (Human coronavirus 229E [10]): 4.1 µM
- EC99 (Human coronavirus 229E [10]): 10 µM
- EC50 (Influenza B virus [11]): > 100 µM
- EC50 (Influenza A virus [12]): > 100 µM
- CC50 (MDCK): 8.6 µM
- MCC at 72 h [13]: 4 µM

Structure (SMILES): CCCCOCc1cn(CCOCCOCCOCCOCc2cn([C@H]3C(=O)N[C@@H]4Cc5ccc(c(Cl)c5)Oc5cc6cc(c5O)Oc5ccc(cc5Cl)[C@@H](O[C@@H]5O[C@H](CO)[C@@H](O)[C@H](O)[C@H]5NC(C)=O)[C@H]5NC(=O)[C@H](NC(O)[C@@H]6NC(=O)[C@@H](NC4=O)c4cc(O)cc(c4)Oc4cc3ccc4O)c3ccc(O)c(c3)-c3c(O)cc(O)cc3[C@H](C(=O)O)NC5=O)nn2)nn1 (some centres not stated)
- EC50 (Human coronavirus 229E [1]): ≥ 100 µM
- EC50 (Influenza A virus [2]): > 100 µM
- EC50 (Influenza A virus [4]): 47 µM
- EC50 (Influenza B virus [5]): > 100 µM
- MCC at 120 h [6]: ≥ 100 µM
- EC50 (Influenza A virus [7]): > 100 µM
- EC50 (H3N2 subtype [8]): > 100 µM
- EC50 (H3N2 subtype [9]): 31 µM
- EC50 (Influenza B virus [11]): 28 µM
- EC50 (Influenza A virus [12]): 51 µM
- CC50 (MDCK): > 100 µM
- MCC at 72 h [13]: 100 µM
